Data as given in ChEMBL document CHEMBL4130483, “Leishmanicidal and cytotoxic activity of hederagenin-bistriazolyl derivatives” (Eur J Med Chem, 2017).
Values belong to the molecule of their own block, whether it stands above or below them.

Assays:
[1] = test system: FaDu; assay: Cytotoxicity against human FADU cells assessed as reduction in cell viability incubated fro 96 hrs by SRB assay; assay type: functional, cell-based
[2] = test system: HT-29; assay: Cytotoxicity against human HT-29 cells assessed as reduction in cell viability incubated fro 96 hrs by SRB assay; assay type: functional, cell-based; settings: HT-29, 96 h
In short: (§1)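 Sulforhodamine B photometric assay after 96 h treatment. Monolayers were grown in RPMI 1640 with L-glutamine, 10% heat-inactivated FBS and penicillin/streptomycin at 37 °C in humidified 5% CO2. Cut-off was 30 μM, or 60 μM for the parent. EC50 was averaged from at least three independent experiments, each in four replicates. Betulinic acid was the positive standard.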

[3] = test system: A2780; assay: Cytotoxicity against human A2780 cells assessed as reduction in cell viability incubated fro 96 hrs by SRB assay; assay type: functional, cell-based; settings: A2780, 96 h; in short: as §1
[4] = test system: SW-1736; assay: Cytotoxicity against human SW1736 cells assessed as reduction in cell viability incubated fro 96 hrs by SRB assay; assay type: functional, cell-based; settings: SW-1736, 96 h; in short: as §1
[5] = test system: A-375; assay: Cytotoxicity against human A375 cells assessed as reduction in cell viability incubated fro 96 hrs by SRB assay; assay type: functional, cell-based; settings: A-375, 96 h; in short: as §1
[6] = test system: Leishmania infantum; assay: Antileishmanial activity against Leishmania infantum MHOM/BR/70/BH46 intracellular amastigotes infected in canine DH82 cells assessed as as inhibition of cell growth at 1000 uM incubated for 48 hrs by ELISA method; assay type: functional; settings: MHOM/BR/70/BH46, DH82, 48 h, read-out: GI
[7] = Cytotoxicity in human HepG2 cells assessed as reduction in cell viability incubated for 48 hrs by MTT assay; assay type: cell-based
In short: (§2)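 MTT colorimetric assay with microscopic monitoring. CC50 is the concentration cytotoxic to 50% of BGM or HepG2 cells. Potassium antimonyl tartrate trihydrate was the positive control.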

[8] = Cytotoxicity in dog DH82 cells assessed as reduction in cell viability incubated for 48 hrs by MTT assay; assay type: cell-based, Canis lupus familiaris
In short: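 DH82 canine macrophage viability was monitored microscopically and by MTT colorimetric assay. CC50 is the concentration cytotoxic to 50% of DH82 cells. Potassium antimonyl tartrate trihydrate was the positive control.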

[9] = test system: Leishmania infantum; assay: Antileishmanial activity against Leishmania infantum MHOM/BR/70/BH46 intracellular amastigotes infected in canine DH82 cells assessed as as inhibition of cell growth incubated for 48 hrs by ELISA method; assay type: functional, organism-based; settings: MHOM/BR/70/BH46, DH82, 48 h
In short: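 L. infantum BH46 intracellular amastigotes. Phase II testing at 0.1, 1.0, 10 and 100 μM. IC50 is the concentration inhibiting in vitro growth by 50%, taken from dose-response curves (log concentration vs inhibition) run in four replicates. Potassium antimonyl tartrate trihydrate served as positive control.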

[10] = Selectivity index, ratio of CC50 for dog DH82 cells to IC50 for antileishmanial activity against Leishmania infantum MHOM/BR/70/BH46 intracellular amastigotes infected in canine DH82 cells; assay type: toxicity, cell-based; settings: read-out: Ratio CC50/IC50
In short: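 SI = CC50 in DH82 macrophages (MTT) divided by IC50 against intracellular L. infantum BH46 amastigotes.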

[11] = Selectivity index, ratio of CC50 for African green monkey BGM cells to IC50 for antileishmanial activity against Leishmania infantum MHOM/BR/70/BH46 intracellular amastigotes infected in canine DH82 cells; assay type: toxicity, cell-based; settings: read-out: Ratio CC50/IC50
In short: (§3)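 SI = CC50 in BGM or HepG2 cells (MTT) divided by the intracellular amastigote IC50.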

[12] = Cytotoxicity in African green monkey BGM cells assessed as reduction in cell viability incubated for 48 hrs by MTT assay; assay type: cell-based; settings: chlorocebus aethiops; in short: as §2
[13] = Selectivity index, ratio of CC50 for human HepG2 cells to IC50 for antileishmanial activity against Leishmania infantum MHOM/BR/70/BH46 intracellular amastigotes infected in canine DH82 cells; assay type: toxicity, cell-based; settings: read-out: Ratio CC50/IC50; in short: as §3
[14] = test system: Leishmania infantum; assay: Antiparasitic activity against Leishmania infantum; assay type: functional, organism-based

SMILES: CC1(C)CC[C@]2(C(=O)OCc3cn(Cc4ccc(Br)cc4)nn3)CC[C@]3(C)C(=CC[C@@H]4[C@@]5(C)CC[C@H](O)[C@@](C)(COCc6cn(Cc7ccc(Br)cc7)nn6)[C@@H]5CC[C@]43C)[C@@H]2C1
EC50 [1]: > 30 µM | EC50 [2]: > 30 µM | EC50 [3]: > 30 µM | EC50 [4]: > 30 µM | EC50 [5]: > 30 µM | inhibition of growth at 1000 µM [6]: 9.8%

SMILES: CC1(C)CC[C@]2(C(=O)OCc3cn(Cc4ccc(Cl)cc4)nn3)CC[C@]3(C)C(=CC[C@@H]4[C@@]5(C)CC[C@H](O)[C@@](C)(COCc6cn(Cc7ccc(Cl)cc7)nn6)[C@@H]5CC[C@]43C)[C@@H]2C1
EC50 [1]: > 30 µM | EC50 [2]: > 30 µM | EC50 [3]: > 30 µM | EC50 [4]: > 30 µM | EC50 [5]: > 30 µM | inhibition of growth at 1000 µM [6]: 1.6%

SMILES: CC1(C)CC[C@]2(C(=O)OCc3cn(CC(=O)c4ccccc4)nn3)CC[C@]3(C)C(=CC[C@@H]4[C@@]5(C)CC[C@H](O)[C@@](C)(COCc6cn(CC(=O)c7ccccc7)nn6)[C@@H]5CC[C@]43C)[C@@H]2C1
EC50 [1]: > 30 µM | EC50 [2]: > 30 µM | EC50 [3]: > 30 µM | EC50 [4]: > 30 µM | EC50 [5]: > 30 µM | inhibition of growth at 1000 µM [6]: 0%

SMILES: CC1(C)CC[C@]2(C(=O)OCc3cn(Cc4ccccc4[N+](=O)[O-])nn3)CC[C@]3(C)C(=CC[C@@H]4[C@@]5(C)CC[C@H](O)[C@@](C)(COCc6cn(Cc7ccccc7[N+](=O)[O-])nn6)[C@@H]5CC[C@]43C)[C@@H]2C1
EC50 [1]: > 30 µM | EC50 [2]: > 30 µM | EC50 [3]: > 30 µM | EC50 [4]: > 30 µM | EC50 [5]: > 30 µM | inhibition of growth at 1000 µM [6]: 35%

SMILES: C#CCOC[C@@]1(C)[C@@H]2CC[C@]3(C)[C@H](CC=C4[C@@H]5CC(C)(C)CC[C@]5(C(=O)OCC#C)CC[C@]43C)[C@@]2(C)CC[C@@H]1O
CC50 at 48 h [7]: 104 µM | CC50 at 48 h [8]: 259 µM | IC50 [9]: 28.8 µM | selectivity ratio [10]: 9 | selectivity ratio [11]: 3.5 | CC50 at 48 h [12]: 99 µM | selectivity ratio [13]: 3.7 | inhibition of growth at 1000 µM [6]: 77.2%

IC50 [14]: 11 µM
SMILES: CC1(C)CC[C@]2(C(=O)OCc3cn(Cc4ccc(F)cc4F)nn3)CC[C@]3(C)C(=CC[C@@H]4[C@@]5(C)CC[C@H](O)[C@@](C)(CO)[C@@H]5CC[C@]43C)[C@@H]2C1

IC50 [14]: 2 to 6 µM
SMILES: CC1(C)CC[C@]2(C(=O)NCc3cn(Cc4ccc(Cl)cc4)nn3)CC[C@]3(C)C(=CC[C@@H]4[C@@]5(C)CC[C@H](O)[C@@](C)(CO)[C@@H]5CC[C@]43C)[C@@H]2C1

SMILES: CC1(C)CC[C@]2(C(=O)OCc3cn(Cc4cccc(Cl)c4)nn3)CC[C@]3(C)C(=CC[C@@H]4[C@@]5(C)CC[C@H](O)[C@@](C)(COCc6cn(Cc7cccc(Cl)c7)nn6)[C@@H]5CC[C@]43C)[C@@H]2C1
EC50 [1]: > 30 µM | EC50 [2]: > 30 µM | EC50 [3]: > 30 µM | EC50 [4]: > 30 µM | EC50 [5]: > 30 µM | inhibition of growth at 1000 µM [6]: 41.8%

SMILES: CC1(C)CC[C@]2(C(=O)OCc3cn(Cc4ccccc4Cl)nn3)CC[C@]3(C)C(=CC[C@@H]4[C@@]5(C)CC[C@H](O)[C@@](C)(COCc6cn(Cc7ccccc7Cl)nn6)[C@@H]5CC[C@]43C)[C@@H]2C1
EC50 [1]: > 30 µM | EC50 [2]: 27 µM | EC50 [3]: > 30 µM | EC50 [4]: > 30 µM | EC50 [5]: > 30 µM | inhibition of growth at 1000 µM [6]: 4.1%

SMILES: CC1(C)CC[C@]2(C(=O)OCc3cn(CC(=O)c4ccc5ccccc5c4)nn3)CC[C@]3(C)C(=CC[C@@H]4[C@@]5(C)CC[C@H](O)[C@@](C)(COCc6cn(CC(=O)c7ccc8ccccc8c7)nn6)[C@@H]5CC[C@]43C)[C@@H]2C1
EC50 [1]: > 30 µM | EC50 [2]: > 30 µM | EC50 [3]: > 30 µM | EC50 [4]: > 30 µM | EC50 [5]: > 30 µM | inhibition of growth at 1000 µM [6]: 71.5%

SMILES: CC1(C)CC[C@]2(C(=O)OCc3cn(Cc4cccc(Br)c4)nn3)CC[C@]3(C)C(=CC[C@@H]4[C@@]5(C)CC[C@H](O)[C@@](C)(COCc6cn(Cc7cccc(Br)c7)nn6)[C@@H]5CC[C@]43C)[C@@H]2C1
EC50 [1]: > 30 µM | EC50 [2]: > 30 µM | EC50 [3]: > 30 µM | EC50 [4]: > 30 µM | EC50 [5]: > 30 µM | inhibition of growth at 1000 µM [6]: 7.8%
